# From PubChem
# This excerpt belongs to a sample that is enriched for hits.
# Beta2AR agonist = beta2AR agonists driving receptor internalization, primary screen, cell-based, FAP fluorogen, flow cytometry. AID 504454, 2011. Beta-2 adrenergic receptor (Homo sapiens), P07550. 340,000 compounds, 0.43% hits. response, % (concentration not given with the values). Am2.2-beta2AR cells;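 active means response above a set limit, near 3 SD of response in nonfluorescent compounds, cut at about 42% in these data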
# Target sequence (P07550 whole entry, looked up): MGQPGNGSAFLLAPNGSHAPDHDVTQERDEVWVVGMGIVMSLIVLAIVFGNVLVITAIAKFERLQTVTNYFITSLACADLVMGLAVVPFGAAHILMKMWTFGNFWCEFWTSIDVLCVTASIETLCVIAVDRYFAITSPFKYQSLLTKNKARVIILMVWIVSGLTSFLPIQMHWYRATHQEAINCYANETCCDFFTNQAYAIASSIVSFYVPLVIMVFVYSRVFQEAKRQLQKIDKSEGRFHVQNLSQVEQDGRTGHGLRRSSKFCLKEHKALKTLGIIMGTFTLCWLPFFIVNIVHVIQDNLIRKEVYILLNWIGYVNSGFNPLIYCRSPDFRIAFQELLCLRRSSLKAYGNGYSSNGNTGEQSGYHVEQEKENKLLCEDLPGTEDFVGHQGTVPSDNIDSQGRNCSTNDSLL
# UPR XBP1 act = activators of adaptive XBP1 UPR arm, primary screen, cell-based, CHO-XBP1 luciferase reporter, luminescence, uHTS. IRE1-XBP1 UPR activation; percent of tunicamycin response, DMSO as zero. activation, % at 20 µM. 330,000 compounds, 0.33% hits;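 active means versus positive control, 20 µM dose yields 30% or more activation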;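 further: 100% = tunicamycin at 10 µg/mL and 0% = DMSO only wells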
#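 Material: CHO-XBP1 cells stably carrying IRE1-XBP1-driven luciferase reporter | Medium: F12 with 10% serum | Compound dosing: 20 µM single concentration, DMSO 1% | Incubation: Overnight seeding at 37 °C, 6 h compound treatment at 37 °C | Detection: Steady-Glo luminescence read | Read-out basis: % activation of reporter signal versus tunicamycin and DMSO controls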
# p-CIP stab down = p/CIP-EGFP fusion destabilizers, primary screen, fluorescence, F442A cells. Q05BA5. 16 h. decrease of EGFP signal, % at 10 µM. 290,000 compounds, 0.01% hits. AID 1984, 2009;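 active means EGFP signal decrease of at least 30% at 10 µM or well 3 SD below plate mean, unless failing retest; inactive means the rest, including hits failing retest or dose response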
# CHOP inh = inhibitors of CHOP promoter induction, primary screen, cell-based, unfolded protein response, luciferase reporter. CHO-K1 CHOP-promoter luciferase, tunicamycin-induced, 15-18 h. inhibition, % at 10 µM. 220,000 compounds, 3.8% hits;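 active means compounds that reduced the stress-induced luciferase reporter signal by more than about 70% of percent inhibition, limit read from the data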;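 further: 0% = tunicamycin plus vehicle and 100% = wells without tunicamycin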
# Dynein cargo inh = inhibitors of GR-EGFP nuclear translocation, primary screen, dynein cargo transport inhibitor project, imaging, high-content, 3617.4 mouse cells; 220,000 compounds, 0.47% hits; z-score, hits read low; test concentration mostly 20 µM; stimulated with dexamethasone, 1 µM; stronger effect = lower value;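 active means plate z-score of nuclear minus cytoplasmic receptor signal below a set negative limit, without overly bright fluorescence or cell loss, cut at about -3.5 in these data, passing the limit was not always enough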;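 further: z-score of nuclear minus cytoplasmic ring GR-EGFP intensity difference per well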
#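 Also added – dexamethasone, 1.0 µM final · Buffer or medium – tet-free, stripped-serum medium · Schedule – induction 48 h, compound 1 h, agonist 30 min · Detection – formaldehyde fixation, Hoechst nuclear stain, 10x automated fluorescence imaging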
# UPR CHOP act = activators of apoptotic CHOP UPR arm, primary screen, cell-based, CHO-CHOP luciferase reporter, luminescence, uHTS | UPR activation; percent of tunicamycin response over DMSO baseline | activation, % at 10 µM | 330,000 compounds, 0.34% hits;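 active means at 10 µM dose, activation of 40% or more, normalized to positive control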;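 further: 100% = tunicamycin at 10 µg/mL and 0% = DMSO alone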
#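 Evaluation: % reporter activation, DMSO baseline versus tunicamycin full activation; System: CHO-CHOP luciferase reporter cell line; Input: 500 cells/well; Incubation: 6 h compound treatment, 37 °C; Measured by: Steady-Glo luciferase luminescence; Dosing: one dose, 10 µM in 0.5% DMSO; Buffer or medium: F12 medium, 10% FBS; Benchmarks: positive tunicamycin 10 µg/mL, negative DMSO alone.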
# Beta2AR ag CP1 = beta2AR agonists via receptor internalization, confirmation, cell-based, FAP fluorogen, flow cytometry, single point, cherry pick 1 | 1,100 compounds, 25% hits | shares compounds with Beta2AR agonist | percent response (surface receptor), % at 10 µM | Am2.2-beta2AR cells, FAP surface receptor; stronger effect = lower value;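 active means surface receptor percent response at or below 58%, roughly 3 SD from nonfluorescent compounds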
# FAP fluor counter = flagged in Am2.2 fluorescence counterscreen for beta-2AR agonists; shares compounds with Beta2AR agonist; Am2.2 cells, FAP fluorogen flow cytometry; stronger effect = lower value; calls only at 10 µM; 1,100 tested, under 10 active; AID 588765;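 active means percent response below a set limit in fluorescence channel 1 and below 50% in channel 8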
# An asterisk follows results filed as active; i = inactive; . = not tested or not shown; + = active, no number; ! = a repeat was not active.
SMILES,Beta2AR agonist,UPR XBP1 act,p-CIP stab down,CHOP inh,Dynein cargo inh,UPR CHOP act,Beta2AR ag CP1,FAP fluor counter
O=C(O)CC1Sc2ccccc2NC1=O (stereo unspecified),17.8,-0.3,6.4,-3.4,-0.444,0.9,.,.
CC(=O)Oc1c(Br)cc(N(C(C)=O)S(=O)(=O)c2ccccc2)c2ccccc12,59.9*,5.2,-7.1,.,.,7.1,107.4,i
Cc1ccc(OCc2cc(C(=O)NC3CCc4ccccc43)no2)cn1 (stereo unspecified),-2.9,-8.6,-15.6,.,.,-0.5,121.9,i
CC1=NN(C(N)=S)C(=O)C1N=Nc1ccccc1 (stereo unspecified),-1.4,2.8,22.0,-17.3,-0.763,5.1,108.2,i
Cc1nn2c(N)c(C#N)cnc2c1-c1ccccc1,1.6,10.0,-0.4,17.9,0.306,2.2,.,.
O=C(Nc1ccc(N2CCN(C(=O)c3ccccc3)CC2)cc1)c1ccc(Br)o1,0.8,-5.4,13.7,33.7,-0.197,-2.4,108.3,i
COc1ccccc1C(=O)Nc1cc(C)ccc1NC(=O)c1ccco1,-2.7,-1.9,-5.8,.,.,-1.1,.,.
c1cncc(-c2nc(-c3cccs3)cs2)c1,-8.8,1.4,15.4,27.2,0.136,0.1,.,.
COc1ccc(CCNC(=O)Cc2cccc(C(F)(F)F)c2)cc1OC,83.3*,-1.5,-5.8,.,.,1.7,102.3,i
Clc1ccc(OCc2nnc(SCc3nc4ccccc4[nH]3)n2Cc2ccco2)cc1,111.2*,-1.0,-10.5,81.1*,0.112,4.1,38.5*,i
NC(=O)c1cc2c3ccccc3ccn2c1-c1ccccc1,42.5*,.,-5.5,-5.5,-1.35,.,101.0,i
O=C(Nc1ccc(NC(=O)c2ccccc2F)cc1)c1cccs1,-0.4,8.4,.,.,.,3.5,113.1,i
CCN(CC)S(=O)(=O)c1cc(C(=O)Nc2cc(Cl)ccc2N2CCN(C)CC2)ccc1Cl,74.2*,7.3,2.2,-28.1,-0.522,1.6,20.1*,i
COc1ccccc1C(=O)NCC(=O)NNC(=O)c1cccs1,2.6,1.1,.,.,.,1.0,.,.
CN(CC(=O)N1CCN(c2ccccn2)CC1)S(=O)(=O)c1ccccc1,50.7*,-0.9,-3.9,-21.7,-1.01,-1.3,59.4,i
O=C1C(Cc2ccccc2)S/C(=N/N=C/c2ccco2)N1c1ccccc1 (stereo unspecified),3.8,4.0,-6.9,38.5,-0.897,-3.5,.,.
O=C(CCCCCNc1nc(=S)[nH]c2ccccc12)NCCc1ccc(Cl)cc1,54.6*,-2.1,0.0,83.5*,-0.204,-0.2,109.5,i
CCOc1ccccc1NC(=O)c1ccc2nc[nH]c2c1,6.9,0.6,-2.3,.,.,1.4,.,.
CCn1nc(C)c(CNC(=O)CCc2nnc(-c3ccc(C(C)=O)s3)o2)c1C,2.9,-0.3,-8.2,-1.2,0.834,2.2,.,.
Cc1ccccc1Nc1nc(Nc2ccccc2C)nc(SC2=NCCS2)n1,2.4,-3.2,-8.7,56.6,-0.499,-2.4,.,.
Cn1c(=O)c(C(=O)c2ccccc2)c(O)c2ccccc21,-0.1,-1.2,.,.,.,-1.5,.,.
Cc1ccc(OCc2cc(C(=O)NCc3cc(F)ccc3C)no2)cn1,-11.0,0.7,-0.7,.,.,3.3,75.2,i
Cc1ccc2nc(C)cc(C(=O)OCC(=O)c3ccc(Cl)c([N+](=O)[O-])c3)c2c1,52.6*,-1.3,-6.4,30.2,-0.968,4.2,108.8,i
O=C(COc1ccc(Cl)cc1)NCCCNC(=O)c1cnccn1,-4.5,-1.9,-0.9,.,.,1.6,.,.
Cc1cc(C)nc(NS(=O)(=O)c2ccc(NC(=O)COc3ccccc3)cc2)n1,118.0*,-1.3,-9.8,-1.8,-1.1,-0.1,122.4,i
SMILES,Beta2AR agonist,UPR XBP1 act,p-CIP stab down,CHOP inh,Dynein cargo inh,UPR CHOP act,Beta2AR ag CP1,FAP fluor counter
Cc1ccc(C(=O)Nc2nnc(S(=O)(=O)N3CCC(C)CC3)s2)cc1,-5.0,0.8,-3.5,.,.,1.8,.,.
CN(C)CCCN(C(=O)CCc1ccccc1)c1nc2ccc(Br)cc2s1,43.6*,6.4,3.8,53.1,4.15,1.9,119.9,i
CCCC(=O)NC(c1ccco1)c1cc(Cl)c2cccnc2c1O (stereo unspecified),0.2,-0.3,-3.9,-5.5,1.65,-1.8,.,.
Cc1ccc(C(=O)Nc2ccc(O)cc2C(=O)O)cc1C,14.0,-1.3,0.3,7.1,-0.401,-0.9,107.4,i
O=C(O)c1cc(O)ccc1NC(=O)c1cccc2ccccc12,69.1*,-4.0,1.7,-7.2,-1.19,0.4,111.8,i
CSc1ccccc1OCc1cc(C(=O)NC2CCc3ccccc32)no1 (stereo unspecified),2.5,-2.2,1.8,.,.,-2.3,.,.
O=C(O)c1cccc(NC(=S)NC(NC(=O)c2cccc([N+](=O)[O-])c2)C(Cl)(Cl)Cl)c1 (stereo unspecified),6.4,4.7,-0.6,-12.4,-0.18,-2.3,.,.
[N-]=[N+]=Nc1ccc(C(=O)CSC[C@H](NC(=O)CC[C@H](N)C(=O)O)C(=O)NCC(=O)O)cc1,.,.,.,17.2,.,.,.,.
COc1ccccc1/C=N/NC(=Nc1ccc(C)cc1)c1nc2ccccc2s1,.,-5.0,-0.7,-26.5,-0.272,-3.1,.,.
O=C1/C(=C\c2cccs2)N=C(c2cccs2)N1Nc1ccccc1,7.9,-4.1,-4.6,46.1,0.213,-0.1,.,.
CCOc1ccc(CC(=O)NCC2(N3CCCCC3)CCCCC2)cc1,2.4,-2.4,10.3,-0.6,-0.453,2.3,.,.
CC(C)(C)NC(=O)C(c1ccc(F)cc1)N(C(=O)CCC(=O)Nc1ccccn1)C1CCCC1 (stereo unspecified),-1.5,-2.0,-1.5,.,.,1.3,.,.
CC1CCCCN1C(=O)COC(=O)c1ccc(=O)n(Cc2ccccc2)n1 (stereo unspecified),6.2,-1.4,.,.,.,1.1,.,.
